Laboratory results: ChEMBL document CHEMBL1157585, “Synthesis and characterization of novel 1,2,4-triazine derivatives with antiproliferative activity” (Bioorg Med Chem, 2010)
In brackets after ≈: the same amount, converted by molar mass.

Tests used:
HeLa = assay: Cytotoxicity against human HeLa cells after 72 hrs by methylene blue staining; assay type: functional
Summary of the method: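 HeLa cells were cultured at 37 °C in RPMI 1640 with ultraglutamine, gentamicin and 10% heat-inactivated FBS, then pre-incubated 48 h without compound. Compound dilutions went onto the subconfluent monolayers, followed by 72 h at 37 °C, humidified, 5% CO2. Cells were fixed with glutaraldehyde, stained 15 min with 0.05% methylene blue and eluted with 0.33 N HCl, with OD read at 660 nm. CC50 was taken at 50% of untreated control, with 4 parallels per concentration.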

K562 = assay: Antiproliferative activity against human K562 cells after 72 hrs by resazurin dye reduction assay; assay type: functional; conditions: K562, 72 h
Summary of the method: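 K-562 cells grown at 37 °C in RPMI 1640 with ultraglutamine, gentamicin and 10% heat-inactivated FBS. About 10,000 cells seeded per well in 0.1 mL medium. Compounds were dissolved in DMSO, diluted in DMEM and incubated with cells for 72 h at 37 °C, humidified, 5% CO2. Viable cells were read by CellTiter-Blue resazurin fluorescence. GI50 was taken where the dose-response curve crosses 50% of untreated control, with 4 parallels per concentration.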

[1] = Octanol-water partition coefficient, log P by RP-HPLC method; assay type: physicochemical
[2] = Antiproliferative activity against HUVEC after 72 hrs by resazurin dye reduction assay; assay type: cell-based; conditions: human, HUVEC cells
Albumin = Albumin (Homo sapiens, UniProt P02768); assay: Binding affinity to HSA after 30 mins assessed as quenching of intrinsic HSA fluorescence emission by spectrofluorimetric assay; assay type: ADME
Summary of the method: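 Intrinsic tryptophan fluorescence of HSA at 2 µM final in PBS pH 7.4. Compound stocks were made in DMSO and titrated at increasing concentrations, with 30 min incubation at ambient temperature. Kd came from a quadratic binding equation fitted by nonlinear least squares (Marquardt).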

Chain of Albumin (P02768 whole entry): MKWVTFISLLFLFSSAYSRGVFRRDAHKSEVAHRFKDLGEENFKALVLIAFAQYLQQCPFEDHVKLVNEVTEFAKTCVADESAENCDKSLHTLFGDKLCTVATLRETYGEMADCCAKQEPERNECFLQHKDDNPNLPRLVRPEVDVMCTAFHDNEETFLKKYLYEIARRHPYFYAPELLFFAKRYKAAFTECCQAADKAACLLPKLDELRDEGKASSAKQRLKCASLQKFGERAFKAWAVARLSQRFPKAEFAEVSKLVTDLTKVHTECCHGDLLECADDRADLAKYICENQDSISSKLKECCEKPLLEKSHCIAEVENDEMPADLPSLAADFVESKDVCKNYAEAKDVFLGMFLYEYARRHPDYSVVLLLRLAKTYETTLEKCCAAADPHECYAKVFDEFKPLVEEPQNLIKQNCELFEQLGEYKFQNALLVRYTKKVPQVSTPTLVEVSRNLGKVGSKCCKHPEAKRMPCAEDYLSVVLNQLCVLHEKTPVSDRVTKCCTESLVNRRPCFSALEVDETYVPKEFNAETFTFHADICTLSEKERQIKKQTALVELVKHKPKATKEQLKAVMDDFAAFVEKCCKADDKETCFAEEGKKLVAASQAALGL

SMILES	CC50 (HeLa)	GI50 (K562)	logP [1]	GI50 at 72 h [2]	Kd (Albumin)
COc1cccc2c1C(=O)c1c(O)c3c(c(O)c1C2=O)C[C@@](O)(C(=O)CO)C[C@@H]3O[C@H]1C[C@H](N)[C@H](O)[C@H](C)O1 [DOXORUBICIN]	2 µg/mL (≈ 3.68 µM)	1 µg/mL (≈ 1.84 µM)	0.71	0.1 µg/mL (≈ 0.184 µM)	–
CN(C)C1=NN(c2ccc(Cl)cc2)CN(c2ccccc2Cl)C1=O	39.4 µg/mL (≈ 108 µM)	11 µg/mL (≈ 30.3 µM)	4.2	16.1 µg/mL (≈ 44.3 µM)	10.2 µM
O=C1C(N2CCOCC2)=NN(c2ccc(Cl)cc2)CN1c1ccccc1Cl	> 50 µg/mL	> 50 µg/mL	4	45.6 µg/mL (≈ 113 µM)	–
O=C1C(N2CCCCC2)=NN(c2ccc(Cl)cc2)CN1c1ccccc1Cl	> 50 µg/mL	> 50 µg/mL	5	> 50 µg/mL	–
O=C1C(N2CCCCC2)=NN(c2ccccc2)CN1c1ccccc1Cl	26 µg/mL (≈ 70.5 µM)	42 µg/mL (≈ 114 µM)	4.6	24.7 µg/mL (≈ 67 µM)	–
O=C1C(N2CCCC2)=NN(c2ccc(Cl)cc2)CN1c1ccccc1Cl	> 50 µg/mL	8.6 µg/mL (≈ 22.1 µM)	4.6	18.9 µg/mL (≈ 48.6 µM)	2.77 µM
Cc1ccc(NC(=O)c2ccc(CN3CCN(C)CC3)cc2)cc1Nc1nccc(-c2cccnc2)n1 [IMATINIB]	–	0.1 µg/mL (≈ 0.203 µM)	–	10.9 µg/mL (≈ 22.1 µM)	–
CN(C)C1=NN(c2ccccc2)CN(c2ccccc2Cl)C1=O	39.5 µg/mL (≈ 120 µM)	5.8 µg/mL (≈ 17.6 µM)	3.6	34.5 µg/mL (≈ 105 µM)	7.96 µM
O=C1C(N2CCCC2)=NN(c2ccccc2)CN1c1ccccc1Cl	44.3 µg/mL (≈ 125 µM)	5.2 µg/mL (≈ 14.7 µM)	4	40.9 µg/mL (≈ 115 µM)	2.46 µM
O=C1C(N2CCOCC2)=NN(c2ccccc2)CN1c1ccccc1Cl	> 50 µg/mL	> 50 µg/mL	3.5	> 50 µg/mL	–
